From ChEMBL document CHEMBL2380310, “Discovery of 7-oxopyrazolo[1,5-a]pyrimidine-6-carboxamides as potent and selective CB(2) cannabinoid receptor inverse agonists” (J Med Chem, 2013)

Experiments:
Homo sapiens = species on record: Homo sapiens; assay: Selectivity index, ratio of Ki for human CB1 receptor to Ki for human CB2 receptor
Cannabinoid receptor 2 [1] = target: T1, Cannabinoid receptor 2 (Rattus norvegicus, UniProt Q9QZN9); assay: Displacement of [3H]CP-55940 from Sprague-Dawley rat spleen CB2 receptor after 60 mins by scintillation counting analysis
T1 sequence (Q9QZN9 whole entry): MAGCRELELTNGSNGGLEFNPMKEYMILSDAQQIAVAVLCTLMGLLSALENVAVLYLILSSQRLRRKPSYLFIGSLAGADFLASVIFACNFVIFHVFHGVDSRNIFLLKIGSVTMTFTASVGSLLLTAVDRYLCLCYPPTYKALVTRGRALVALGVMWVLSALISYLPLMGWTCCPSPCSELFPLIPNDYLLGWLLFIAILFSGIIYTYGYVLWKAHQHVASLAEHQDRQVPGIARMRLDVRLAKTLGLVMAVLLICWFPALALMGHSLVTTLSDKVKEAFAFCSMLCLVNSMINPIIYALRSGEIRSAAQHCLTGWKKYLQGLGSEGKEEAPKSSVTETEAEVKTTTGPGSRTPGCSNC
Method in brief: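 Competed against 0.5 nM [³H]CP-55,940 using 1 nM–10 μM compound for 60 min at 30 °C. Bound ligand collected on GF/C filters and counted. Ki from IC50 by Cheng-Prusoff; mean SEM of n = 4.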

Cannabinoid receptor 1 [2] = target: Cannabinoid receptor 1 (Rattus norvegicus, UniProt P20272); assay: Displacement of [3H]CP-55940 from Sprague-Dawley rat brain CB1 receptor after 90 mins by scintillation counting analysis
Chain of Cannabinoid receptor 1 (Rattus norvegicus, UniProt P20272) (P20272 whole entry): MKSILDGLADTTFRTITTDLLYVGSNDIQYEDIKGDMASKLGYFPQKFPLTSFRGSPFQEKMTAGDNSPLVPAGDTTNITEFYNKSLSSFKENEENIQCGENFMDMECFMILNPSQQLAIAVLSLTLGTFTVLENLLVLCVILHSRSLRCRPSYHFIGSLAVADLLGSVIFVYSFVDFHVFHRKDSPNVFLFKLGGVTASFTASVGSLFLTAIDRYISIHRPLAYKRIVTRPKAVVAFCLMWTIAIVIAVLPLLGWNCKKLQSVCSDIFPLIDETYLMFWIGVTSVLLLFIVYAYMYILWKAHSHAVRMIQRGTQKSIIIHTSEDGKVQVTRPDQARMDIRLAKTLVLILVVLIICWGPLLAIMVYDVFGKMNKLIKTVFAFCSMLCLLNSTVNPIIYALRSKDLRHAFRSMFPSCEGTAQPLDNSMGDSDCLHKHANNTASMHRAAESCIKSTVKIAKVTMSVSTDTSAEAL
Method in brief: (§1)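 Competition with [³H]CP-55,940 (1.0 nM stated in rat CB₁ section; 0.5 nM in general protocol) against 1 nM–10 μM compound, 90 min at 30 °C. GF/C filtration, scintillation counting. Ki via Cheng-Prusoff; mean SEM, n = 4.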

Cannabinoid receptor 2 [3] = target: T2, Cannabinoid receptor 2 (Homo sapiens, UniProt P34972); assay: Inverse agonist activity at human CB2 receptor expressed in CHO cell membrane assessed as increase in forskolin-stimulated cAMP production at 1 uM by scintillation counting analysis relative to WIN55212-2
T2 sequence (P34972 whole entry): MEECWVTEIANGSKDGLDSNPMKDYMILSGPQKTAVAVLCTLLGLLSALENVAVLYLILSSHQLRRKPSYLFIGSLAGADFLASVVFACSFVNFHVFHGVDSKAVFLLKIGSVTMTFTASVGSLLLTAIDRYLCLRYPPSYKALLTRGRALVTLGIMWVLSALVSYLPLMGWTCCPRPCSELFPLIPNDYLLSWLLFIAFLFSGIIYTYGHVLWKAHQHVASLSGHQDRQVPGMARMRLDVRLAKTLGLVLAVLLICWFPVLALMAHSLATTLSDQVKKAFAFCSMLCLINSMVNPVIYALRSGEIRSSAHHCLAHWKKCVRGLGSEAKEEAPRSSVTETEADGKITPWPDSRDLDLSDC
Method in brief: (§2)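 Whole hCB₂ CHO cells (1 × 10⁶/assay) in HEPES-buffered saline with glucose, pH 7.4, preincubated 10 min at 37 °C with 0.5 mM Ro 20-1724. Compound at 1 or 10 μM with 1 μM forskolin. Stopped with cold 6% TCA, ether-extracted; cAMP measured by [³H]cAMP competition binding with adrenal binding protein. Expressed as % increase versus WIN 55,212-2 (set −100%); n = 4.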

Cannabinoid receptor 2 [4] = target: T2, Cannabinoid receptor 2; assay: Inverse agonist activity at human CB2 receptor expressed in CHO cell membrane assessed as increase in forskolin-stimulated cAMP production at 10 uM by scintillation counting analysis relative to WIN55212-2; method in brief: as §2
Cannabinoid receptor 2 [5] = target: T2, Cannabinoid receptor 2; assay: Displacement of [3H]CP-55940 from human CB2 receptor expressed in CHO cell membrane after 60 mins by scintillation counting analysis; format: cell membranes
Method in brief: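 Human CB₂-expressing CHO cell membranes in 50 mM Tris-HCl, 0.5% BSA, 5 mM MgCl₂, 1 mM EDTA, pH 7.4. Binding of 0.5 nM [³H]CP-55,940 competed with 1 nM–10 μM compound for 60 min at 30 °C, then GF/C filtration and scintillation counting. Ki by Cheng-Prusoff from IC50; mean SEM of n = 4.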

Cannabinoid receptor 1 [6] = target: T3, Cannabinoid receptor 1 (Homo sapiens, UniProt P21554); assay: Displacement of [3H]CP-55940 from human CB1 receptor expressed in CHO cell membrane after 90 mins by scintillation counting analysis; format: cell membranes
T3 sequence (P21554 whole entry): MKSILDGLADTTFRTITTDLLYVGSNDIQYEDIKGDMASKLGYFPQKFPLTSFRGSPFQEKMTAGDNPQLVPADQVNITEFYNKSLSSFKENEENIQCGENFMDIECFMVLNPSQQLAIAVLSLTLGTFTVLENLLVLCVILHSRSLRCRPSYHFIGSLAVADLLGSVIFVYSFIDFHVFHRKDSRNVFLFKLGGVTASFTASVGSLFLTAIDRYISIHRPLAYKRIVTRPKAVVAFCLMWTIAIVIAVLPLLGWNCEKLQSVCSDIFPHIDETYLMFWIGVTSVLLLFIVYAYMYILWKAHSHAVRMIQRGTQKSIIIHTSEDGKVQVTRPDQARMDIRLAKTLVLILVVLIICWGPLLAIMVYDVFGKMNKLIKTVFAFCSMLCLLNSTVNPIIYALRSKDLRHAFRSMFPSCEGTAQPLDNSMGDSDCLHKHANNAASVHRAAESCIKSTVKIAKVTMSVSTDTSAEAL
Method in brief: (§3)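 Membranes from CHO cells stably expressing human CB₁ (G418-maintained), suspended in 50 mM Tris-HCl, 0.5% BSA, 5 mM MgCl₂, 2.5 mM EDTA, pH 7.4. Displacement of 0.5 nM [³H]CP-55,940 by 1 nM–10 μM compound, 90 min, 30 °C. Filtration on GF/C, scintillation counting. Cheng-Prusoff Ki, LIGAND fitting; mean SEM, n = 4.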

Cannabinoid receptor 1 [7] = target: T3, Cannabinoid receptor 1; assay: Displacement of [3H]CP-55940 from human CB1 receptor expressed in CHO cell membrane at > 10 uM after 90 mins by scintillation counting analysis; format: cell membranes; method in brief: as §3
[8] = target: Cannabinoid receptor 1 (Rattus norvegicus) (UniProt P20272); assay: Displacement of [3H]CP-55940 from Sprague-Dawley rat brain CB1 receptor at > 10 uM after 90 mins by scintillation counting analysis; method in brief: as §1
Chain of Cannabinoid receptor 1 (Rattus norvegicus) (P20272 whole entry): as the sequence (P20272 whole entry) above

SMILES	Ratio Ki (Homo sapiens)	Ki (Cannabinoid receptor 2 [1])	Ki (Cannabinoid receptor 1 [2])	Activity (Cannabinoid receptor 2 [3])	Activity (Cannabinoid receptor 2 [4])	Ki (Cannabinoid receptor 2 [5])	Ki (Cannabinoid receptor 1 [6])	Activity (Cannabinoid receptor 1 [7])	Activity [8]
CCCCCn1cc(C(=O)NC2CCCCC2)c(=O)n2nc(-c3ccc(Cl)cc3)cc12	> 181	58 nM	> 10000 nM	79%	94%	55 nM	> 10000 nM	15%	8%
CCCCCn1cc(C(=O)NC23CC4CC(CC(C4)C2)C3)c(=O)n2nc(-c3ccc(Cl)cc3)cc12	> 2580	4.21 nM	> 10000 nM	144%	183%	3.88 nM	> 10000 nM	13%	10%
CCCCCn1cc(C(=O)NC2CCCCCC2)c(=O)n2nc(-c3ccc(Cl)cc3Cl)cc12	> 270	40 nM	> 10000 nM	61%	77%	37 nM	> 10000 nM	39%	49%
CCCCCn1cc(C(=O)NC23CC4CC(CC(C4)C2)C3)c(=O)n2nc(C)c(-c3ccc(OC)cc3)c12	> 28	434 nM	> 10000 nM	36%	60%	350 nM	> 10000 nM	4%	5%
CCCCCn1cc(C(=O)NC23CC4CC(CC(C4)C2)C3)c(=O)n2nc(-c3c(Cl)cccc3Cl)cc12	> 102	110 nM	> 10000 nM	38%	62%	98 nM	> 10000 nM	21%	18%
CCCCCn1cc(C(=O)NC2CCCCCC2)c(=O)n2nc(-c3ccccc3Cl)cc12	> 970	12.3 nM	> 10000 nM	53%	69%	10.3 nM	> 10000 nM	35%	42%
CCCCCn1cc(C(=O)NC2CCCCC2)c(=O)n2nc(-c3ccccc3C)cc12	> 250	48 nM	> 10000 nM	73%	94%	40 nM	> 10000 nM	16%	30%
CCCCCn1cc(C(=O)NC2CCCCC2)c(=O)n2nc(-c3ccc(Cl)cc3Cl)cc12	> 192	60 nM	> 10000 nM	45%	65%	52 nM	> 10000 nM	38%	47%
CCCCCn1cc(C(=O)NC2CCCCCC2)c(=O)n2nc(-c3ccc(Cl)cc3)cc12	> 1580	6.53 nM	> 10000 nM	121%	162%	6.31 nM	> 10000 nM	40%	47%
CCCCCn1cc(C(=O)NC2CCCCCC2)c(=O)n2nc(-c3ccco3)cc12	> 1520	7.23 nM	> 10000 nM	42%	88%	6.57 nM	> 10000 nM	16%	20%
CCCCCn1cc(C(=O)NC2CCCCCC2)c(=O)n2nc(-c3ccc(C)cc3)cc12	> 970	13.2 nM	> 10000 nM	81%	107%	10.3 nM	> 10000 nM	39%	49%
CCCCCn1cc(C(=O)NC23CC4CC(CC(C4)C2)C3)c(=O)n2nc(-c3ccoc3)cc12	> 990	12.4 nM	> 10000 nM	56%	92%	10.1 nM	> 10000 nM	19%	17%
CCCCCn1cc(C(=O)NC23CC4CC(CC(C4)C2)C3)c(=O)n2nc(-c3ccc(C)cc3)cc12	> 2930	3.82 nM	> 10000 nM	138%	168%	3.41 nM	> 10000 nM	38%	45%
CCCCCn1cc(C(=O)NC23CC4CC(CC(C4)C2)C3)c(=O)n2nc(-c3ccccc3Cl)cc12	> 1610	6.32 nM	> 10000 nM	114%	136%	6.21 nM	> 10000 nM	41%	48%
CCCCCn1cc(C(=O)NC23CC4CC(CC(C4)C2)C3)c(=O)n2nc(-c3ccc(Cl)cc3Cl)cc12	> 333	35 nM	> 10000 nM	87%	112%	30 nM	> 10000 nM	37%	40%
CCCCCn1cc(C(=O)NC23CC4CC(CC(C4)C2)C3)c(=O)n2nc(-c3cc(C)cs3)cc12	> 666	18 nM	> 10000 nM	71%	97%	15 nM	> 10000 nM	13%	15%
CCCCCn1cc(C(=O)NC2CCCCC2)c(=O)n2nc(-c3ccco3)cc12	> 1050	10.4 nM	> 10000 nM	73%	103%	9.52 nM	> 10000 nM	21%	30%
